According to ChEMBL document CHEMBL3351454, “Design, synthesis, antimicrobial evaluation and molecular docking studies of some new thiophene, pyrazole and pyridone derivatives bearing sulfisoxazole moiety” (2014):
Values after ≈ are worked out from the molar mass of the structure shown. Active and inactive are the calls of the source. The calls are words filed in the database; no cut-off is given here.

Experiments:
Format in all cases: functional
[1] = test system: Bacillus subtilis; test: Antimicrobial activity against Bacillis subtilis RCMB 010067 assessed as inhibition zone at 5 mg/ml after 24 hrs; conditions: RCMB 010067, 24 h, read-out: IZ
How it was run: (§1)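 Agar diffusion on nutrient agar seeded with 10^6 CFU/mL bacteria. Filter-paper disks were loaded with 100 µL of a 5 mg/mL compound solution in DMF, with a DMF-only control. Incubation was 37 °C for 24 h. Inhibition zone in mm (mean ± SD, triplicate plates) was measured beyond the 6 mm diameter.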

[2] = test system: Bacillus subtilis; test: Antimicrobial activity against Bacillis subtilis RCMB 010067 assessed as absence of turbidity after 24 hrs; conditions: RCMB 010067, 24 h
How it was run: (§2)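 Broth microdilution in Müller–Hinton broth. DMF stocks at 1000 µg/mL were diluted in broth to give twofold serial dilutions over 500–0.007 µg/mL. Bacterial inoculum was about 10^6 CFU/mL in 96-well plates, sealed and incubated at 37 °C for 24 h in a humid chamber. MIC was taken as the lowest concentration with no visible turbidity. DMF and uninoculated-medium controls were included. Only compounds giving zones >10 mm were tested.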

[3] = test system: Proteus vulgaris; test: Antimicrobial activity against Proteus vulgaris RCMB 010085 assessed as absence of turbidity after 24 hrs; how it was run: as §2
[4] = test system: Staphylococcus epidermidis; test: Antimicrobial activity against Staphylococcus epidermidis RCMB 010024 assessed as inhibition zone at 5 mg/ml after 24 hrs; conditions: RCMB 010024, 24 h, read-out: IZ; how it was run: as §1
[5] = test system: Geotrichum candidum; test: Antifungal activity against Geotrichum candidum RCMB 05097 assessed as absence of turbidity after 48 hrs; conditions: RCMB 05097, 48 h
How it was run: (§3)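 Broth microdilution in Sabouraud liquid medium. DMF stocks at 1000 µg/mL were diluted in broth to give twofold serial dilutions over 500–0.007 µg/mL. Fungal inoculum was about 10^4 CFU/mL in 96-well plates, sealed and incubated at 25 °C for 48 h in a humid chamber. MIC was taken as the lowest concentration with no visible turbidity. DMF and uninoculated-medium controls were included.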

[6] = test system: Klebsiella pneumoniae; test: Antimicrobial activity against Klebsiella pneumoniae RCMB 010093 assessed as inhibition zone at 5 mg/ml after 24 hrs; conditions: RCMB 010093, 24 h, read-out: IZ; how it was run: as §1
[7] = test system: Geotrichum candidum; test: Antifungal activity against Geotrichum candidum RCMB 05097 assessed as inhibition zone at 5 mg/ml after 48 hrs; conditions: RCMB 05097, 48 h, read-out: IZ
How it was run: (§4)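 Disk diffusion on nutrient agar seeded with 10^4 CFU/mL fungus. Sterile filter-paper disks carried 100 µL of a 5 mg/mL DMF solution, and DMF alone served as control. Plates were incubated at 25 °C for 48 h. Mean inhibition zone in mm ± SD was read beyond the 6 mm diameter, in triplicate.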

[8] = test system: Escherichia coli; test: Antimicrobial activity against Escherichia coli RCMB 010052 assessed as absence of turbidity after 24 hrs; conditions: RCMB 010052, 24 h; how it was run: as §2
[9] = test system: Aspergillus fumigatus; test: Antifungal activity against Aspergillus fumigatus RCMB 02568 assessed as inhibition zone at 5 mg/ml after 48 hrs; conditions: RCMB 02568, 48 h, read-out: IZ; how it was run: as §4
[10] = test system: Klebsiella pneumoniae; test: Antimicrobial activity against Klebsiella pneumoniae RCMB 010093 assessed as absence of turbidity after 24 hrs; conditions: RCMB 010093, 24 h; how it was run: as §2
[11] = test system: Aspergillus fumigatus; test: Antifungal activity against Aspergillus fumigatus RCMB 02568 assessed as absence of turbidity after 48 hrs; conditions: RCMB 02568, 48 h; how it was run: as §3
[12] = test system: Streptococcus pneumoniae; test: Antimicrobial activity against Streptococcus pneumoniae RCMB 010010 assessed as absence of turbidity after 24 hrs; conditions: RCMB 010010, 24 h; how it was run: as §2
[13] = test system: Proteus vulgaris; test: Antimicrobial activity against Proteus vulgaris RCMB 010085 assessed as inhibition zone at 5 mg/ml after 24 hrs; conditions: for zone of inhibition at 5000 µg/mL: RCMB 010085, 24 h, read-out: IZ; how it was run: as §1
[14] = test system: Escherichia coli; test: Antimicrobial activity against Escherichia coli RCMB 010052 assessed as inhibition zone at 5 mg/ml after 24 hrs; conditions: RCMB 010052, 24 h, read-out: IZ; how it was run: as §1
[15] = test system: Staphylococcus epidermidis; test: Antimicrobial activity against Staphylococcus epidermidis RCMB 010024 assessed as absence of turbidity after 24 hrs; conditions: RCMB 010024, 24 h; how it was run: as §2
[16] = test system: Syncephalastrum racemosum; test: Antifungal activity against Syncephalastrum racemosum RCMB 05922 assessed as inhibition zone at 5 mg/ml after 48 hrs; conditions: RCMB 05922, 48 h, read-out: IZ
[17] = test system: Syncephalastrum racemosum; test: Antifungal activity against Syncephalastrum racemosum RCMB 05922 assessed as absence of turbidity after 48 hrs; conditions: RCMB 05922, 48 h
[18] = test system: Streptococcus pneumoniae; test: Antimicrobial activity against Streptococcus pneumoniae RCMB 010010 assessed as inhibition zone at 5 mg/ml after 24 hrs; conditions: RCMB 010010, 24 h, read-out: IZ; how it was run: as §1

Compound	zone of inhibition at 5000 µg/mL [1]	MIC [2]	MIC ([3]; RCMB 010085, 24 h)	zone of inhibition at 5000 µg/mL [4]	MIC [5]	zone of inhibition at 5000 µg/mL [6]	zone of inhibition at 5000 µg/mL [7]	MIC [8]	zone of inhibition at 5000 µg/mL [9]	MIC [10]	MIC [11]	MIC [12]	zone of inhibition at 5000 µg/mL [13]	zone of inhibition at 5000 µg/mL [14]	MIC [15]	zone of inhibition at 5000 µg/mL [16]	MIC [17]	zone of inhibition at 5000 µg/mL [18]	MIC [3]	Activity [13]
COc1ccc(-c2c(C#N)c(S)n(-c3ccc(S(=O)(=O)Nc4onc(C)c4C)cc3)c(=O)c2C#N)cc1	22.4 mm	0.98 µg/mL (≈ 1.84 µM)	3.9 µg/mL (≈ 7.31 µM)	19.9 mm	0.49 µg/mL (≈ 0.918 µM)	21.4 mm	22.4 mm	0.98 µg/mL (≈ 1.84 µM)	20.4 mm	0.98 µg/mL (≈ 1.84 µM)	0.98 µg/mL (≈ 1.84 µM)	0.98 µg/mL (≈ 1.84 µM)	18.6 mm	20.6 mm	1.95 µg/mL (≈ 3.65 µM)	16.3 mm	31.2 µg/mL (≈ 58.6 µM)	20.6 mm	–	–
Cc1noc(NS(=O)(=O)c2ccc(-n3c(S)c(C#N)c(-c4ccco4)c(C#N)c3=O)cc2)c1C	23.6 mm	0.12 µg/mL (≈ 0.243 µM)	7.81 µg/mL (≈ 15.8 µM)	21.4 mm	0.12 µg/mL (≈ 0.243 µM)	22.6 mm	24.3 mm	0.98 µg/mL (≈ 1.99 µM)	22 mm	0.24 µg/mL (≈ 0.486 µM)	0.49 µg/mL (≈ 0.993 µM)	0.24 µg/mL (≈ 0.486 µM)	18.3 mm	21.6 mm	0.98 µg/mL (≈ 1.99 µM)	20.6 mm	0.98 µg/mL (≈ 1.99 µM)	22.6 mm	–	–
CC(=O)c1sc(NC23CC4CC(CC(C4)C2)C3)c(C(=O)Nc2ccc(S(=O)(=O)Nc3onc(C)c3C)cc2)c1N	22.9 mm	0.24 µg/mL (≈ 0.411 µM)	15.6 µg/mL (≈ 26.7 µM)	20.9 mm	0.12 µg/mL (≈ 0.206 µM)	20.3 mm	24.6 mm	0.007 µg/mL (≈ 0.012 µM)	25.3 mm	0.98 µg/mL (≈ 1.68 µM)	0.06 µg/mL (≈ 0.103 µM)	0.98 µg/mL (≈ 1.68 µM)	17.4 mm	29.9 mm	0.98 µg/mL (≈ 1.68 µM)	26.9 mm	0.007 µg/mL (≈ 0.012 µM)	21.6 mm	–	–
CCOc1ccc(-n2nc(C(=O)Nc3ccc(S(=O)(=O)Nc4onc(C)c4C)cc3)c(N)c2C#N)cc1	19.6 mm	1.95 µg/mL (≈ 3.74 µM)	7.81 µg/mL (≈ 15 µM)	18.9 mm	0.49 µg/mL (≈ 0.939 µM)	25.1 mm	21.9 mm	31.2 µg/mL (≈ 59.9 µM)	23 mm	0.06 µg/mL (≈ 0.115 µM)	0.24 µg/mL (≈ 0.46 µM)	1.95 µg/mL (≈ 3.74 µM)	18.2 mm	16.4 mm	3.9 µg/mL (≈ 7.48 µM)	24.6 mm	0.06 µg/mL (≈ 0.115 µM)	20 mm	–	–
Cc1noc(NS(=O)(=O)c2ccc(NC(=O)/C(C#N)=C/c3ccc(Cl)cc3)cc2)c1C	25.6 mm	0.03 µg/mL (≈ 0.0657 µM)	3.9 µg/mL (≈ 8.54 µM)	22.3 mm	0.12 µg/mL (≈ 0.263 µM)	23.9 mm	24.6 mm	0.49 µg/mL (≈ 1.07 µM)	20.3 mm	0.06 µg/mL (≈ 0.131 µM)	0.98 µg/mL (≈ 2.14 µM)	0.98 µg/mL (≈ 2.14 µM)	19.2 mm	22.1 mm	0.49 µg/mL (≈ 1.07 µM)	21.6 mm	0.98 µg/mL (≈ 2.14 µM)	20.3 mm	–	–
C=CCNc1sc(C(C)=O)c(N)c1C(=O)Nc1ccc(S(=O)(=O)Nc2onc(C)c2C)cc1	23.7 mm	0.12 µg/mL (≈ 0.245 µM)	–	19.3 mm	0.49 µg/mL (≈ 1 µM)	18.9 mm	21.9 mm	7.81 µg/mL (≈ 16 µM)	20.6 mm	3.9 µg/mL (≈ 7.97 µM)	0.98 µg/mL (≈ 2 µM)	0.98 µg/mL (≈ 2 µM)	–	18.3 mm	3.9 µg/mL (≈ 7.97 µM)	21.1 mm	0.98 µg/mL (≈ 2 µM)	20.6 mm	inactive	inactive
Cc1noc(NS(=O)(=O)c2ccc(-n3c(S)c(C#N)c(-c4ccc(Cl)cc4)c(C#N)c3=O)cc2)c1C	24.4 mm	0.12 µg/mL (≈ 0.223 µM)	3.9 µg/mL (≈ 7.25 µM)	20.2 mm	0.24 µg/mL (≈ 0.446 µM)	23.2 mm	22.8 mm	0.98 µg/mL (≈ 1.82 µM)	21.6 mm	0.24 µg/mL (≈ 0.446 µM)	0.98 µg/mL (≈ 1.82 µM)	0.49 µg/mL (≈ 0.911 µM)	19.3 mm	20.6 mm	0.49 µg/mL (≈ 0.911 µM)	20.2 mm	1.95 µg/mL (≈ 3.62 µM)	22.3 mm	–	–
CNc1sc(C(C)=O)c(N)c1C(=O)Nc1ccc(S(=O)(=O)Nc2onc(C)c2C)cc1	19.1 mm	3.9 µg/mL (≈ 8.41 µM)	3.9 µg/mL (≈ 8.41 µM)	18.7 mm	31.2 µg/mL (≈ 67.4 µM)	16.9 mm	16.4 mm	15.6 µg/mL (≈ 33.7 µM)	15.8 mm	15.6 µg/mL (≈ 33.7 µM)	62.5 µg/mL (≈ 135 µM)	16.6 µg/mL (≈ 35.9 µM)	18.2 mm	17.1 mm	7.81 µg/mL (≈ 16.8 µM)	14.1 mm	62.5 µg/mL (≈ 135 µM)	16.6 mm	–	–
